Data from ChEMBL document CHEMBL1125042, “Hypolipidemic activity of rifamycin derivatives” (J Med Chem, 1990).
≈ marks a conversion by molar mass, not a printed value.

Columns and labels:
Type in all cases: functional
Rattus norvegicus [1] = experiment: Hypolipidemic activity was determined in male rats, and high-density lipoprotein level was determined at 50 mg/kg
Method in brief: (§1)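 Male Wistar rats (200–230 g), eight per group, were dosed orally in PEG 400 at 8 a.m. for 4 days, plus a second dose at 4 p.m. on day 4. Rats were fasted 16 h and killed 16 h after the last dose. Sera from pairs of rats were pooled. LDL (up to 1.040 g/cm³) was separated by ultracentrifugation and the HDL infranatant taken. Cholesterol was measured enzymatically. Results are % versus vehicle control, mean ± SEM of four pools, Student's t test.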

Staphylococcus aureus = experiment: Antibacterial activity against Staphylococcus aureus 10B
Method in brief: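 Agar dilution on DST agar with 2-fold drug dilutions. Inoculum of 10⁴ viable S. aureus 10B was taken from liquid-nitrogen stock, thawed 30 min and not subcultured. It was applied by multipoint replicator and incubated overnight at 37 °C. MIC is the lowest concentration inhibiting growth relative to control cultures.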

Rattus norvegicus [2] = experiment: Tested for hypolipidemic activity in male rats, cholesterol was determined in serum at 50 mg/kg
Method in brief: (§2)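 Groups of eight male Wistar rats (200–230 g) dosed orally in PEG 400, either daily for 7 days (killed 24 h after the last dose) or for 4 days with a second dose on day 4 (killed 16 h later). Fasted 16 h. Paired sera pooled, lipoproteins separated by ultracentrifugation (1.006 and 1.040 g/cm³), HDL taken as the infranatant. Cholesterol measured enzymatically; % vs vehicle, mean ± SEM of four pools.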

Rattus norvegicus [3] = experiment: Hypolipidemic activity was determined in male rats, and low-density lipoprotein level was determined at 50 mg/kg; method in brief: as §1
Rattus norvegicus [4] = experiment: Tested for hypolipidemic activity in male rats, cholesterol was determined in serum at 20 mg/kg; method in brief: as §2
Rattus norvegicus [5] = experiment: Hypolipidemic activity was determined in male rats, and low-density lipoprotein level was determined at 20 mg/kg; method in brief: as §1
Rattus norvegicus [6] = experiment: Hypolipidemic activity was determined in male rats, and high-density lipoprotein level was determined at 20 mg/kg; method in brief: as §1

Compound | Activity (Rattus norvegicus [1]) [%] | MIC (Staphylococcus aureus) [µg/mL] | Activity (Rattus norvegicus [2]) [%] | Activity (Rattus norvegicus [3]) [%] | Activity (Rattus norvegicus [4]) [%] | Activity (Rattus norvegicus [5]) [%] | Activity (Rattus norvegicus [6]) [%]
CO[C@H]1/C=C/O[C@@]2(C)Oc3c(C)c(O)c4c(O)c(cc(O)c4c3C2=O)NC(=O)/C(C)=C\C=C\[C@H](C)[C@H](O)[C@@H](C)[C@@H](O)[C@@H](C)[C@H](OC(C)=O)[C@@H]1C [RIFAMYCIN] | 1 | 0.001 (≈ 0.00143 µM) | 4 | 21 |  |  | 
CCOC(=O)C1CCN(c2c3c(O)c4c(O)c(C)c5c(c4c2O)C(=O)C(C)(O/C=C/C(OC)C(C)C(OC(C)=O)C(C)C(O)C(C)C(O)C(C)/C=C/C=C(/C)C(=O)N3)O5)CC1 (centres undefined) |  | < 0.1 |  |  | -16 | 5 | -16
COC1/C=C/OC2(C)Oc3c(C)c(O)c4c(O)c(c5[nH]c(N6CCN(Cc7ccccc7)CC6)nc5c4c3C2=O)NC(=O)/C(C)=C\C=C\C(C)C(O)C(C)C(O)C(C)C(OC(C)=O)C1C (centres undefined) | -33 | 0.005 (≈ 0.00558 µM) | -27 | -23 |  |  | 
COC1/C=C/OC2(C)Oc3c(C)c(O)c4c(O)c(c(C=NN5CCN(C6CCCC6)CC5)c(O)c4c3C2=O)NC(=O)/C(C)=C\C=C\C(C)C(O)C(C)C(O)C(C)C(OC(C)=O)C1C (centres undefined) | -59 | 0.01 (≈ 0.0114 µM) | -62 | -60 |  |  | 
COC1/C=C/OC2(C)Oc3c(C)c(O)c4c(O)c(c(N5CCN(CC(C)C)CC5)c(O)c4c3C2=O)NC(=O)/C(C)=C\C=C\C(C)C(O)C(C)C(O)C(C)C(OC(C)=O)C1C (centres undefined) | -60 | 0.005 (≈ 0.00597 µM) | -50 | -64 |  |  | 
CCC1CCN(c2c3c(O)c4c(O)c(C)c5c(c4c2O)C(=O)C(C)(O/C=C/C(OC)C(C)C(OC(C)=O)C(C)C(O)C(C)C(O)C(C)/C=C/C=C(/C)C(=O)N3)O5)CC1 (centres undefined) |  | < 0.1 |  |  | -57 | -51 | -61
COC1/C=C/OC2(C)Oc3c(C)c(O)c4c(O)c(c(N5CCN(Cc6ccc(C(C)(C)C)cc6)CC5)c(O)c4c3C2=O)NC(=O)/C(C)=C\C=C\C(C)C(O)C(C)C(O)C(C)C(OC(C)=O)C1C (centres undefined) |  | 0.5 (≈ 0.539 µM) |  |  | -70 | -70 | -71
Cc1cc(C)c(CN2CCNCC2)c(C)c1 | -5 | 128 (≈ 586 µM) | -7 | 0 |  |  | 
COC1/C=C/OC2(C)Oc3c(C)c(O)c4c(O)c(c(N5CCCCC5)c(O)c4c3C2=O)NC(=O)/C(C)=C\C=C\C(C)C(O)C(C)C(O)C(C)C(OC(C)=O)C1C (centres undefined) |  | < 0.1 |  |  | -32 | -19 | -36
COC1/C=C/OC2(C)Oc3c(C)c(O)c4c(O)c(c(N5CCC(C(N)=O)CC5)c(O)c4c3C2=O)NC(=O)/C(C)=C\C=C\C(C)C(O)C(C)C(O)C(C)C(OC(C)=O)C1C (centres undefined) |  | < 0.1 |  |  | -9 | 11 | -6
COC1/C=C/OC2(C)Oc3c(C)c(OC(=O)C(C)(C)C)c4c(c3C2=O)C(=O)C(N2CCN(Cc3c(C)cc(C)cc3C)CC2)=C(NC(=O)/C(C)=C\C=C\C(C)C(O)C(C)C(O)C(C)C(OC(C)=O)C1C)C4=O (centres undefined) |  | 0.5 (≈ 0.502 µM) |  |  | -48 | -32 | -53
COC1/C=C/OC2(C)Oc3c(C)c(O)c4c(O)c(c5c(c4c3C2=O)=NC2(CCN(CC(C)C)CC2)N=5)NC(=O)/C(C)=C\C=C\C(C)C(O)C(C)C(O)C(C)C(OC(C)=O)C1C (centres undefined) | -21 | 0.001 (≈ 0.00118 µM) | -7 | 14 |  |  | 
COC1/C=C/OC2(C)Oc3c(C)c(O)c4c(O)c(c(N5CCC(CC6CCCCC6)CC5)c(O)c4c3C2=O)NC(=O)/C(C)=C\C=C\C(C)C(O)C(C)C(O)C(C)C(OC(C)=O)C1C (centres undefined) |  | 1 (≈ 1.14 µM) |  |  | -62 | -31 | -67
COC1/C=C/OC2(C)Oc3c(C)c(O)c4c(O)c(c(N)c(O)c4c3C2=O)NC(=O)/C(C)=C\C=C\C(C)C(O)C(C)C(O)C(C)C(OC(C)=O)C1C (centres undefined) | 6 | 0.003 (≈ 0.00421 µM) | -2 | 19 |  |  | 
COC1/C=C/OC2(C)Oc3c(C)c(O)c4c(O)c(c(N5CCN(Cc6ccc(Cl)cc6)CC5)c(O)c4c3C2=O)NC(=O)/C(C)=C\C=C\C(C)C(O)C(C)C(O)C(C)C(OC(C)=O)C1C (centres undefined) | -73 | 0.002 (≈ 0.00221 µM) | -74 | -85 |  |  | 
COC1/C=C/OC2(C)Oc3c(C)c(O)c4c(O)c(c(N5CCNCC5C(=O)O)c(O)c4c3C2=O)NC(=O)/C(C)=C\C=C\C(C)C(O)C(C)C(O)C(C)C(OC(C)=O)C1C (centres undefined) | 5 | 0.5 (≈ 0.605 µM) | -2 | 53 |  |  | 
